Experimental data as given in paper PMC2196149 (The Journal of Experimental Medicine, 1997).
Primed or numbered codes have the meaning given here. No end group written: not given here. *: point of attachment. IASA″ = iodo-4-azidosalicylic acid, on the N-terminus in place of PbCS S-252; Benzoyl(4-N3) = [N-]=[N+]=Nc1ccc(C(=O)*)cc1; IASA = iodo-4-azidosalicylic acid

Key:
TCR on CTL S4 = test: TCR-ligand dissociation, clone S4; format: binding, mice; details: preliminary, unpublished results
[1] = test system: seven IASA-YIPSAEK(ABA)I-specific CTL clones; test: 51Cr release cytolytic assay, P815 targets, seven CTL clones; format: cell-based, mice; details: clones S1, S4, S14, S15, S17, S18, T1; 51Cr-labeled P815 targets; wt = 1 (Fig. 3 A)
S15 CTL = test: 51Cr release cytolytic assay, P815 targets, clone S15; format: cell-based, mice; details: 51Cr-labeled P815 targets; partial recognition
Method in brief: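 Cloned CTL are tested on 51Cr-labeled P815 mastocytoma targets (DMEM, 5% FCS, 10 mM Hepes), 2 × 10^3/well, with threefold dilutions of peptide derivative. CTL (6 × 10^3/well) added after 15 min; 4 h at 37°C. Supernatant 51Cr measured. Specific lysis = 100 × (experimental − spontaneous)/(total − spontaneous release).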

[2] = test system: S15 CTL / A20 Fas^− cells; test: 51Cr release cytolytic assay, A20 Fas^− targets, clone S15; format: cell-based, mice; details: 51Cr-labeled A20 Fas^− cells, E/T 3:1, 8 h; representative experiment (Fig. 4 B)
Method in brief: (§1)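 Murine H-2Kd-restricted CTL clone specific for a photoreactive derivative of a Plasmodium berghei circumsporozoite 252–260 peptide. Targets are 51Cr-labeled A20 B lymphoma cells or their Fas-lacking variant, 2 × 10^3/well, in threefold dilutions of peptide derivative in DMEM + 5% FCS + 10 mM Hepes. CTL (6 × 10^3/well) added after 15 min; 8 h at 37°C. Supernatant 51Cr counted. Specific lysis = 100 × (experimental − spontaneous)/(total − spontaneous).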

S15 CTL / A20 cells = test: 51Cr release cytolytic assay, A20 targets, clone S15; format: cell-based, mice; details: 51Cr-labeled A20 cells, E/T 3:1, 8 h; representative experiment (Fig. 4 A)
Method in brief: as §1

TCR on CTL T1 = test: TCR-ligand dissociation, clone T1; format: binding, mice; details: preliminary, unpublished results
S14 CTL = test: inhibition of recognition of photocross-linked IASA-YIPSAEK; format: cell-based, mice; details: P815 cells photocross-linked with suboptimal IASA-YIPSAEK(ABA)I (Fig. 5 B)
TCR on CTL S17 = test: TCR-ligand dissociation, clone S17; format: binding, mice; details: preliminary, unpublished results

E258A ({IASA}-YIPSAAK(Benzoyl(4-N3))I)
dissociation of ligand from TCR compared with wild-type ligand (TCR on CTL S4): considerably slower

I254A ({IASA}-YAPSAEK(Benzoyl(4-N3))I)
normalized relative antigenic activities over seven CTL clones [1]: 0.1 to 6

IASA-YIPSAEK(ASA)I [K259(ASA)]
plateau of specific lysis, S15 CTL (S15 CTL): ≤ 30%
concentration for half-maximal lysis of A20 Fas^− cells by S15 CTL [2]: not detectably lysed
specific lysis at half-maximum, A20 cells, S15 CTL (S15 CTL / A20 cells): 13%
normalized relative antigenic activities over seven CTL clones [1]: efficiently recognized by all clones, except by clone S15

IASA-YIPSAEK(IASA)I
plateau of specific lysis, S15 CTL (S15 CTL): even lower plateau of lysis

P255A ({IASA}-YIASAEK(Benzoyl(4-N3))I; not fully specified)
dissociation of ligand from TCR compared with wild-type ligand (TCR on CTL T1): faster
normalized relative antigenic activities over seven CTL clones [1]: 0.1 to 6

P255L ({IASA}-YILSAEK(Benzoyl(4-N3))I; not fully specified)
concentration required for maximal inhibition relative to K259(BA), S14 CTL (S14 CTL): ~10 fold

P255S ({IASA}-YISSAEK(Benzoyl(4-N3))I; not fully specified)
dissociation of ligand from TCR compared with wild-type ligand (TCR on CTL S17): considerably slower

S256A ({IASA″}-YIPAAEK(Benzoyl(4-N3))I)
dissociation of ligand from TCR compared with wild-type ligand (TCR on CTL S17): faster
normalized relative antigenic activities over seven CTL clones [1]: 0.1 to 6
